Data from ChEMBL document CHEMBL2407075, “Sulphonamido-quinoxalines: search for anticancer agent” (Eur J Med Chem, 2013).

Assays:
Type in all cases: functional
[1] = test system: HCT-15; experiment: Growth inhibition of human HCT15 cells after 48 hrs by sulforhodamine B assay; details: HCT-15, 48 h; for CC50: read-out: LC50 (the source's name)
Method in brief: (§1)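 Adherent cells in RPMI 1640 with 5% FBS and 2 mM L-glutamine were plated at 5000–40,000 cells/well and grown 24 h. Five concentrations (0.01–100 µM, DMSO stock) were added for 48 h at 37 °C. Cells were fixed with cold TCA (10% final) and stained with SRB, read at 515 nm. GI50 came from log concentration–growth curves against time-zero and control plates.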

[2] = test system: OVCAR-4; experiment: Growth inhibition of human OVCAR4 cells after 48 hrs by sulforhodamine B assay; details: OVCAR-4, 48 h; for CC50: read-out: LC50 (the source's name)
Method in brief: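 Five-dose NCI 60 screen at 0.01, 0.1, 1, 10 and 100 µM, 48 h exposure after 24 h preincubation, in RPMI 1640 with 5% FBS and 2 mM glutamine. Fixed with TCA (10% final for adherent cells, 16% for suspension cells), stained with SRB, A515 read. Percent growth uses time-zero (Tz), control and treated plates. GI50, TGI and LC50 are read from the dose-response curves.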

[3] = test system: OVCAR-3; experiment: Growth inhibition of human OVCAR3 cells assessed as cell growth at 10^-7 M after 48 hrs by sulforhodamine B assay; details: OVCAR-3, 48 h, read-out: Activity
[4] = test system: BT-549; experiment: Growth inhibition of human BT549 cells after 48 hrs by sulforhodamine B assay; details: BT-549, 48 h; for CC50: read-out: LC50 (the source's name); method in brief: as §1
[5] = test system: HL-60(TB); experiment: Growth inhibition of human HL-60(TB) cells assessed as cell growth at 10^-8 M after 48 hrs by sulforhodamine B assay; details: HL-60, 48 h, read-out: Activity
Method in brief: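 HL-60(TB) suspension cells were treated 48 h at 37 °C within the five-dose series (0.01–100 µM), fixed with 16% final TCA and SRB-stained, read at 515 nm. Percentage growth at each concentration = (Ti−Tz)/(C−Tz)×100, or (Ti−Tz)/Tz×100 when Ti<Tz, with time-zero (Tz) and untreated control (C) plates.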

[6] = test system: M14; experiment: Growth inhibition of human M14 cells assessed as cell growth at 10^-6 M after 48 hrs by sulforhodamine B assay; details: M14, 48 h, read-out: Activity
[7] = test system: NCI-H226; experiment: Growth inhibition of human NCI-H226 cells assessed as cell growth at 10^-7 M after 48 hrs by sulforhodamine B assay; details: NCI-H226, 48 h, read-out: Activity
[8] = test system: SR; experiment: Growth inhibition of human SR cells assessed as cell growth at 10^-5 M after 48 hrs by sulforhodamine B assay; details: read-out: Activity
[9] = test system: U-251; experiment: Growth inhibition of human U251 cells assessed as cell growth at 10^-5 M after 48 hrs by sulforhodamine B assay; details: U-251, 48 h, read-out: Activity
[10] = test system: SF-539; experiment: Growth inhibition of human SF539 cells assessed as cell growth at 10^-4 M after 48 hrs by sulforhodamine B assay; details: SF-539, 48 h, read-out: Activity
[11] = test system: NCI-H522; experiment: Growth inhibition of human NCI-H522 cells after 48 hrs by sulforhodamine B assay; details: NCI-H522, 48 h; for CC50: read-out: LC50 (the source's name); method in brief: as §1
[12] = test system: HOP-62; experiment: Growth inhibition of human HOP62 cells assessed as cell growth at 10^-5 M after 48 hrs by sulforhodamine B assay; details: HOP-62, 48 h, read-out: Activity
Method in brief: (§2)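 Five-dose screen at NCI. Cells in RPMI 1640 with 5% FBS and 2 mM L-glutamine, seeded at 5000–40,000 cells/well and grown 24 h at 37 °C, 5% CO2 before dosing, with time-zero plates TCA-fixed. Drug diluted from DMSO stock to 0.01, 0.1, 1, 10 and 100 µM final, 48 h. Cells fixed with cold TCA (10% final), stained with 0.4% SRB and read at 515 nm. Percent growth from Tz, control and test absorbances; GI50, TGI and LC50 from dose-response curves.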

[13] = test system: MOLT-4; experiment: Growth inhibition of human MOLT4 cells assessed as cell growth at 10^-7 M after 48 hrs by sulforhodamine B assay; details: MOLT-4, 48 h, read-out: Activity
[14] = test system: NCI-H460; experiment: Growth inhibition of human NCI-H460 cells after 48 hrs by sulforhodamine B assay; details: NCI-H460, 48 h; for CC50: read-out: LC50 (the source's name); method in brief: as §1
[15] = test system: BT-549; experiment: Growth inhibition of human BT549 cells assessed as cell growth at 10^-8 M after 48 hrs by sulforhodamine B assay; details: BT-549, 48 h, read-out: Activity
Method in brief: (§3)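 Five-dose NCI-60 run (0.01, 0.1, 1, 10 and 100 µM, as 10-fold dilutions from a DMSO stock made at 400× the top final level). Cells were grown in RPMI 1640 with 5% FBS and 2 mM glutamine and plated for 24 h. They were then exposed for 48 h at 37 °C and 5% CO2. TCA fixation was followed by SRB staining with A515 read-out. Percent growth was taken relative to time-zero and control plates.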

[16] = test system: SK-OV-3; experiment: Growth inhibition of human SKOV3 cells assessed as cell growth at 10^-4 M after 48 hrs by sulforhodamine B assay; details: SK-OV-3, 48 h, read-out: Activity
[17] = test system: IGROV-1; experiment: Growth inhibition of human IGROV1 cells assessed as cell growth at 10^-5 M after 48 hrs by sulforhodamine B assay; details: IGROV-1, 48 h, read-out: Activity; method in brief: as §2
[18] = test system: SK-MEL-5; experiment: Growth inhibition of human SK-MEL-5 cells assessed as cell growth at 10^-7 M after 48 hrs by sulforhodamine B assay; details: SK-MEL-5, 48 h, read-out: Activity
[19] = test system: NCI-H23; experiment: Growth inhibition of human NCI-H23 cells assessed as cell growth at 10^-7 M after 48 hrs by sulforhodamine B assay; details: NCI-H23, 48 h, read-out: Activity
[20] = test system: COLO 205; experiment: Growth inhibition of human COLO205 cells after 48 hrs by sulforhodamine B assay; details: COLO 205, 48 h, read-out: LC50 (the source's name); method in brief: as §1
[21] = test system: KM12; experiment: Growth inhibition of human KM12 cells after 48 hrs by sulforhodamine B assay; details: KM12, 48 h; for CC50: read-out: LC50 (the source's name); method in brief: as §1
[22] = test system: SW-620; experiment: Growth inhibition of human SW620 cells assessed as cell growth at 10^-8 M after 48 hrs by sulforhodamine B assay; details: SW-620, 48 h, read-out: Activity
[23] = test system: OVCAR-8; experiment: Growth inhibition of human OVCAR8 cells assessed as cell growth at 10^-6 M after 48 hrs by sulforhodamine B assay; details: OVCAR-8, 48 h, read-out: Activity
[24] = test system: A549; experiment: Growth inhibition of human A549/ATCC cells assessed as cell growth at 10^-4 M after 48 hrs by sulforhodamine B assay; details: A549, 48 h, read-out: Activity; method in brief: as §3
[25] = test system: PC-3; experiment: Growth inhibition of human PC3 cells assessed as cell growth at 10^-8 M after 48 hrs by sulforhodamine B assay; details: PC-3, 48 h, read-out: Activity

O=S(=O)(Nc1ccc(Cl)cc1)c1ccc2nc(-c3ccccc3)c(-c3ccccc3)nc2c1
TGI [1]: > 100 µM | CC50 [1]: > 100 µM | TGI [2]: > 100 µM | CC50 [2]: > 100 µM | growth at 0.1 µM [3]: 97% | CC50 [4]: > 100 µM | growth at 0.01 µM [5]: 97% | growth at 1 µM [6]: 94% | growth at 0.1 µM [7]: 99% | growth at 10 µM [8]: -48% | growth at 10 µM [9]: -5% | growth at 100 µM [10]: 73% | CC50 [11]: > 100 µM | growth at 10 µM [12]: 13% | growth at 0.1 µM [13]: 94% | CC50 [14]: > 100 µM | growth at 0.01 µM [15]: 98% | growth at 100 µM [16]: 65% | growth at 10 µM [17]: 24% | growth at 0.1 µM [18]: 95% | growth at 0.1 µM [19]: 92% | CC50 [20]: > 100 µM | TGI [21]: > 100 µM | CC50 [21]: > 100 µM | growth at 0.01 µM [22]: 93% | growth at 1 µM [23]: 92% | growth at 100 µM [24]: 73% | growth at 0.01 µM [25]: 90%

O=S(=O)(Nc1ccccn1)c1ccc2nc(-c3ccccc3)c(-c3ccccc3)nc2c1
TGI [1]: > 100 µM | CC50 [1]: > 100 µM | GI50 [2]: 2.79 µM | TGI [2]: > 100 µM | CC50 [2]: > 100 µM | growth at 0.1 µM [3]: 92% | GI50 [4]: 1.58 µM | CC50 [4]: > 100 µM | growth at 0.01 µM [5]: 98% | growth at 1 µM [6]: 98% | growth at 0.1 µM [7]: 95% | growth at 10 µM [8]: -42% | growth at 10 µM [9]: 2% | growth at 100 µM [10]: 54% | GI50 [11]: 1.6 µM | CC50 [11]: > 100 µM | growth at 10 µM [12]: 16% | growth at 0.1 µM [13]: 95% | TGI [14]: > 100 µM | CC50 [14]: > 100 µM | growth at 0.01 µM [15]: 99% | growth at 100 µM [16]: 37% | growth at 10 µM [17]: 30% | growth at 0.1 µM [18]: 92% | growth at 0.1 µM [19]: 94% | CC50 [20]: 100 µM | TGI [21]: > 100 µM | CC50 [21]: > 100 µM | growth at 0.01 µM [22]: 101% | growth at 1 µM [23]: 85% | growth at 100 µM [24]: 51% | growth at 0.01 µM [25]: 97%
